Data set [1] has as its system CT-DNA (calf thymus DNA). The experiment in a line: UV-Vis titration with CT-DNA. Conditions: 298 K; for apparent binding constant Kapp with CT-DNA: UV-Vis titration, Tris-HCl pH 7.2; for standard Gibbs free energy change ΔG° of CT-DNA binding: ΔG° = -RTlnKapp. The data set is classed as binding. In outline: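 CT-DNA stock was 1.5 mg/mL in Tris-HCl pH 7.2, made at 4 °C, with A260/A280 of 1.8–1.9; it was quantified by ε260 = 6600 M−1cm−1. 50 µL of stock was added to 1.45 mL buffer. Test compound (10−4 M stock in water) was added stepwise up to 9.09–13.29 µM, with 2 min at 298 K per step and absorbance read at 260 nm. Kapp = intercept/slope of the 1/(A−A0) versus 1/[Ligand] plot. ΔG° = −RTlnKapp at 298 K.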

The target of data set [2] is bovine serum albumin (BSA) (Bos taurus, UniProt P02769). The experiment in a line: UV-Vis titration with BSA. The data set is classed as binding. The note with it: for standard Gibbs free energy change ΔG° of BSA binding: 298 K, ΔG° = -RTlnKapp. In outline:
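BSA stock was 3 mg/mL in Tris-HCl pH 7.2, made at 4 °C and quantified by ε280 = 44,300 M−1cm−1; 500 µL of stock was diluted with 1.00 mL buffer. Test compound (10−4 M stock in water) was added stepwise up to 6.83–10.18 µM, with 2 min equilibration at 298 K per step and readings at 280 nm. Kapp = intercept/slope of 1/(A−A0) versus 1/[Ligand]. ΔG° = −RTlnKapp (R 1.987 cal mol−1 K−1, T 298 K).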

The nature of data set [3]: Lipophilicity. The data set is classed as physicochemical. The note with it: 2-octanol/water. In outline:
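Shake-flask partition used 2-octanol and doubly distilled water 1:1 v/v (10 mL total) with 0.001 g test compound. The mixture was shaken overnight, left to equilibrate 1 h, and the phases separated. Compound in each phase was quantified by UV-Vis. log P was taken from the octanol/water concentration ratio.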

Data set [4] can be described thus: DPPH free radical scavenging assay. The data set is classed as biochemical. The note with it: standard control, compared with 3a-c. In outline:
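DPPH stock was 0.1 mM in ethanol. Test compound solutions at 10, 25, 50, 100, 250, 500 and 1000 µg/mL (concentrations before mixing) were each mixed 1:1 v/v with the DPPH solution. Mixtures were vortexed 10 s and kept in the dark at room temperature for 30 min, then absorbance was read at 517 nm. Ascorbic acid was the reference antioxidant. Scavenging was calculated from absorbance by equation.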
On the technique in general: The DPPH test is a chemical assay of radical scavenging.

The target of data set [5] is DNA. Conditions: traditional intercalators, typical range; cited from earlier work.

bovine serum albumin (BSA), sequence (P02769 25-607): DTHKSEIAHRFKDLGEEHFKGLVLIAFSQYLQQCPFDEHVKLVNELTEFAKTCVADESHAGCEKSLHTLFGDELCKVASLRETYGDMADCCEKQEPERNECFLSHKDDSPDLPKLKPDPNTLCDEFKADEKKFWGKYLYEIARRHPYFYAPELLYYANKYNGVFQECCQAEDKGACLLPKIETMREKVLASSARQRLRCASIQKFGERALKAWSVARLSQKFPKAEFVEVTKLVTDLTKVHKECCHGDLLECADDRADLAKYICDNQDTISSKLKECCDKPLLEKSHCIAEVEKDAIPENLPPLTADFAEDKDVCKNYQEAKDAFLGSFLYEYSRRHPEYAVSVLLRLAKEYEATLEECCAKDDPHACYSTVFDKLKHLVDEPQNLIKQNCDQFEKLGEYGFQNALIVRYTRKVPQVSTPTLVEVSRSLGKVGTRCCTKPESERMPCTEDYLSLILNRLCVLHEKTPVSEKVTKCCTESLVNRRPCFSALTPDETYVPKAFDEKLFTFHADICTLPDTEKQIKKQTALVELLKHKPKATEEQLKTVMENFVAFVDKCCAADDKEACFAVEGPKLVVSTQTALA

`O=C1Nc2ccccc2/C1=N/N=C/c1cccc([N+](=O)[O-])c1` [3a, (Z)−3-(((E)−3-nitrobenzylidene)hydrazineylidene)indolin-2-one]: in data set [1], the “apparent binding constant Kapp with CT-DNA” value was 1.01 × 10^4 M^− 1 and the “standard Gibbs free energy change ΔG° of CT-DNA binding” value was -5.46 kcal/mol. In data set [2], the equilibrium dissociation constant (Kd) (in general, the equilibrium constant for the complex coming apart) is 151 µM and the “standard Gibbs free energy change ΔG° of BSA binding” value was -5.21 kcal/mol. The logP (as a rule, the decadic logarithm of the partition coefficient of the neutral form, usually between octanol and water) in data set [3] worked out at 1.29.

Consider `COc1ccccc1/C=N/N=C1\C(=O)Nc2ccccc21` [3b, (Z)−3-(((E)−2-methoxybenzylidene)hydrazineylidene)indolin-2-one], for which, in data set [1], the “apparent binding constant Kapp with CT-DNA” value was 1.17 × 10^4 M^− 1 and the “standard Gibbs free energy change ΔG° of CT-DNA binding” value was -5.55 kcal/mol. Further, in data set [2], the equilibrium dissociation constant (Kd) was 136 µM and the “standard Gibbs free energy change ΔG° of BSA binding” value was -5.27 kcal/mol. In addition, the logP in data set [3] is 2.3.

As to `O=C1O[C@H]([C@@H](O)CO)C(O)=C1O` [ascorbic acid, Ascorbic acid], the “DPPH free radical scavenging activity (in words)” value in data set [4] was “highest scavenging activity”.

As to `CC[n+]1c(-c2ccccc2)c2cc(N)ccc2c2ccc(N)cc21` [ethidium bromide], the “binding constant Kb with DNA” value in data set [5] is 10^6 to 10^7 M^− 1.

[Ru(phen)DPPZ]: in data set [5], the “binding constant Kb with DNA” value is listed as 10^6 to 10^7 M^− 1.

These data come from publication PMC12663558 (Scientific Reports, 2025).
